Calls of active or inactive are those of the source. The calls are words filed in the database; no cut-off is given here.
How the values were obtained:
Leishmania donovani [1] = assay: Induction of apoptosis in Leishmania donovani MHOM/IN/80/Dd8 promastigotes assessed as late apoptotic cells at 50 uM measured after 48 hrs by Alexa fluor488-AnnexinV/PI staining based FACSCalibur flow cytometry analysis (reference value: 0.7%); type: functional
Leishmania donovani [2] = assay: Antileishmanial activity against amastigote stage of Leishmania donovani MHOM/IN/80/Dd8 harboring luciferase gene infected in mouse J774 cells assessed as parasite growth inhibition by Giemsa staining based analysis; type: functional, organism-based; settings: time 12-72 hrs, TDE = time-dependent effect
Procedure, shortened: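 J774 macrophages are infected for 24 h with stationary-phase luciferase-transfected Dd8 promastigotes at a 1:8 ratio in chamber slides. After compound treatment, cells are fixed and Giemsa-stained, and intracellular amastigotes are counted by microscopy.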

Leishmania donovani [3] = assay: Antileishmanial activity against amastigote stage of Leishmania donovani MHOM/IN/80/Dd8 harboring luciferase gene infected in mouse J774 cells assessed as parasite growth inhibition incubated for 72 hrs by Steady-Glo reagent based luciferase assay; type: functional, organism-based; settings: MHOM/IN/80/Dd8, J774, 72 h
Procedure, shortened: (§1)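 J774 murine macrophages, 4 × 10⁴ cells/well in RPMI with 10% FBS for 24 h, are infected for 24 h at 37 °C, 5% CO₂ with stationary-phase luciferase-transfected L. donovani Dd8 promastigotes at a 1:8 macrophage:parasite ratio. Compounds are dissolved in DMSO. Luminescence is read after Steady-Glo is added in PBS. IC₅₀ is taken from a four-parameter Hill nonlinear regression. Miltefosine is the reference.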

Leishmania donovani [4] = assay: Antileishmanial activity against Leishmania donovani MHOM/IN/80/Dd8 infected in BALB/c mouse assessed as reduction in intracellular amastigote burden in liver at 50 mg/kg, ip for 5 days and measured at 1 week post-treatment by Giemsa staining based assay relative to control; type: functional; settings: MHOM/IN/80/Dd8, ip, 288 h, time 12 day
Procedure, shortened: (§2)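 Female BALB/c mice (20–25 g), 5/group, infected iv with 2 × 10^7 stationary-phase L. donovani promastigotes. Infection confirmed at 2 wk, then 50 mg/kg ip daily for 5 consecutive days. Vehicle was 5% DMSO. Sacrificed day 7 post-treatment. Giemsa-stained liver/spleen impression smears counted as amastigotes/1000 nucleated cells, expressed as LDU (amastigotes per nucleated cell × organ weight in mg), compared with untreated infected controls.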

Leishmania donovani [5] = assay: Induction of apoptosis in Leishmania donovani MHOM/IN/80/Dd8 promastigotes assessed as early apoptotic cells at 50 uM measured after 48 hrs by Alexa fluor488-AnnexinV/PI staining based FACSCalibur flow cytometry analysis (reference value: 10.3%); type: functional
Leishmania donovani [6] = assay: Antileishmanial activity against Leishmania donovani MHOM/IN/80/Dd8 infected in BALB/c mouse assessed as reduction in intracellular amastigote burden in spleen at 50 mg/kg, ip for 5 days and measured at 1 week post-treatment by Giemsa staining based assay relative to control; type: functional; settings: MHOM/IN/80/Dd8, ip, 288 h, time 12 day; procedure, shortened: as §2
Leishmania donovani [7] = assay: Induction of apoptosis in Leishmania donovani MHOM/IN/80/Dd8 promastigotes assessed as increase in cytochrome c release by measuring increase in cytochrome c level in cytosol at 50 uM incubated for 12 to 72 hrs by Western blot analysis; type: functional, organism-based; settings: time 12-72 hrs
Procedure, shortened: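 Promastigotes treated with 50 µM for 12, 24, 48 and 72 h, then washed in PBS. Cell fractionation buffer applied 10 min on ice, cells homogenized, centrifuged 10,000 × g for 25 min at 4 °C. Cytosolic and mitochondrial fractions immunoblotted for cytochrome c. Loading controls were actin (cytosol) and COX-4 (mitochondria).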

Leishmania donovani [8] = assay: Antileishmanial activity against amastigote stage of Leishmania donovani MHOM/IN/80/Dd8 harboring luciferase gene infected in mouse J774 cells assessed as parasite growth inhibition at 25 uM incubated for 72 hrs by Steady-Glo reagent based luciferase assay; type: functional; settings: MHOM/IN/80/Dd8, J774; procedure, shortened: as §1

N#Cc1c(N2CCN(c3ccccc3O)CC2)cc(-c2ccccc2)oc1=O
Activity (Leishmania donovani [1]): 2.3%
Activity (Leishmania donovani [2]): Tde
IC50 (Leishmania donovani [3]): 11.1 µM
inhibition in vivo at 50 mg/kg (Leishmania donovani [4]): 67.3%
Activity (Leishmania donovani [5]): 39.1%
inhibition in vivo at 50 mg/kg (Leishmania donovani [6]): 56.9%
Activity (Leishmania donovani [7]): Active
inhibition at 25 µM (Leishmania donovani [8]): 84.2%

From ChEMBL document CHEMBL4837217, “Design, synthesis, in vitro and in vivo biological evaluation of pyranone-piperazine analogs as potent antileishmanial agents” (Eur J Med Chem, 2021)
